Test results published in ChEMBL document CHEMBL1152312, “Neopyrrolomycins with broad spectrum antibacterial activity” (2009).
In brackets after ≈: the same amount, converted by molar mass. Activity calls are given as the source filed them. No cut-off for these calls is given here.

Legend:
Pseudomonas aeruginosa [1] = assay: Antibacterial activity against Pseudomonas aeruginosa 1473 by microdilution method; format: functional
In short: (§1)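 MIC values from CLSI broth microdilution. Strains came from the ATCC collection and from clinical isolates.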

Escherichia coli [2] = assay: Antibacterial activity against Escherichia coli 25922 by microdilution method; format: functional
In short: (§2)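 MIC determined by CLSI broth microdilution; organisms were ATCC strains and clinical isolates.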

Escherichia coli [3] = assay: Antibacterial activity against Escherichia coli 1411 by microdilution method; format: functional; in short: as §2
Klebsiella pneumoniae [4] = assay: Antibacterial activity against Klebsiella pneumoniae 4352 by microdilution method; format: functional; in short: as §2
Staphylococcus aureus [5] = assay: Antibacterial activity against methicillin-resistant Staphylococcus aureus 43300 by microdilution method; format: functional; in short: as §1
Staphylococcus aureus [6] = assay: Antibacterial activity against methicillin-sensitive Staphylococcus aureus 6538 by microdilution method; format: functional; in short: as §1
Staphylococcus aureus [7] = assay: Antibacterial activity against methicillin-sensitive Staphylococcus aureus 29213 by microdilution method; format: functional; in short: as §1
Pseudomonas aeruginosa [8] = assay: Antibacterial activity against Pseudomonas aeruginosa 27853 by microdilution method; format: functional; in short: as §2
Streptococcus pneumoniae [9] = assay: Antibacterial activity against Streptococcus pneumoniae 49619 by microdilution method; format: functional; in short: as §2
Enterococcus faecium [10] = assay: Antibacterial activity against vancomycin-resistant Enterococcus faecium 700221 by microdilution method; format: functional; in short: as §1
Staphylococcus aureus [11] = assay: Antibacterial activity against methicillin-sensitive Staphylococcus aureus 100 ATCC 29213 by microdilution method; format: functional; in short: as §1
Staphylococcus aureus [12] = assay: Antibacterial activity against methicillin-resistant Staphylococcus aureus 1137 by microdilution method; format: functional; in short: as §1
Staphylococcus aureus [13] = assay: Antibacterial activity against methicillin-resistant Staphylococcus aureus 2170 by microdilution method; format: functional; in short: as §1
Staphylococcus aureus [14] = assay: Antibacterial activity against vancomycin-intermediate Staphylococcus aureus 2012 by microdilution method; format: functional; in short: as §1
Staphylococcus aureus [15] = assay: Antibacterial activity against vancomycin-intermediate Staphylococcus aureus 2018 by microdilution method; format: functional; in short: as §1
Staphylococcus aureus [16] = assay: Antibacterial activity against Linezolid, methicillin-resistant Staphylococcus aureus 1725 by microdilution method; format: functional; in short: as §1
Staphylococcus aureus [17] = assay: Antibacterial activity against Linezolid, methicillin-resistant Staphylococcus aureus 1651 by microdilution method; format: functional; in short: as §1
Staphylococcus aureus [18] = assay: Antibacterial activity against community-acquired Staphylococcus aureus 2144 by microdilution method; format: functional; in short: as §1
[19] = tested on: Staphylococcus epidermidis; assay: Antibacterial activity against methicillin-sensitive Staphylococcus epidermidis 1597 by microdilution method; format: functional; in short: as §1
[20] = tested on: Staphylococcus epidermidis; assay: Antibacterial activity against methicillin-resistant Staphylococcus epidermidis 1452 by microdilution method; format: functional; in short: as §1
[21] = tested on: Staphylococcus epidermidis; assay: Antibacterial activity against Staphylococcus epidermidis 495 by microdilution method; format: functional; in short: as §1
Enterococcus faecalis = assay: Antibacterial activity against vancomycin-resistant Enterococcus faecalis 846 by microdilution method; format: functional; in short: as §1
Enterococcus faecium [22] = assay: Antibacterial activity against vancomycin-sensitive Enterococcus faecium 843 by microdilution method; format: functional; in short: as §1
Enterococcus faecium [23] = assay: Antibacterial activity against vancomycin-resistant Enterococcus faecium 1254 by microdilution method; format: functional; in short: as §1
Streptococcus pneumoniae [24] = assay: Antibacterial activity against penicillin-susceptible Streptococcus pneumoniae 866 by microdilution method; format: functional; in short: as §1
Streptococcus pneumoniae [25] = assay: Antibacterial activity against penicillin-resistant Streptococcus pneumoniae 940 by microdilution method; format: functional; in short: as §1
Streptococcus pneumoniae [26] = assay: Antibacterial activity against penicillin-resistant Streptococcus pneumoniae 748 by microdilution method; format: functional; in short: as §1
Streptococcus pneumoniae [27] = assay: Antibacterial activity against quinolone-resistant Streptococcus pneumoniae 376 by microdilution method; format: functional; in short: as §1
Streptococcus pneumoniae [28] = assay: Antibacterial activity against quinolone-resistant Streptococcus pneumoniae 379 by microdilution method; format: functional; in short: as §1
Streptococcus pneumoniae [29] = assay: Antibacterial activity against multidrug-resistant Streptococcus pneumoniae 933 by microdilution method; format: functional; in short: as §1
Streptococcus pneumoniae [30] = assay: Antibacterial activity against Streptococcus pneumoniae 1195 ATCC 49619 by microdilution method; format: functional; in short: as §1
Streptococcus pyogenes = assay: Antibacterial activity against Streptococcus pyogenes 723 by microdilution method; format: functional; in short: as §1
Streptococcus agalactiae = assay: Antibacterial activity against Streptococcus agalactiae 2033 by microdilution method; format: functional; in short: as §1
Moraxella catarrhalis = assay: Antibacterial activity against Moraxella catarrhalis 557 by microdilution method; format: functional; in short: as §1
Haemophilus influenzae [31] = assay: Antibacterial activity against ampicillin-resistant Haemophilus influenzae 1742 by microdilution method; format: functional; in short: as §1
Haemophilus influenzae [32] = assay: Antibacterial activity against Haemophilus influenzae 1224 ATCC 49247 by microdilution method; format: functional; in short: as §1
[33] = tested on: Haemophilus parainfluenzae; assay: Antibacterial activity against Haemophilus parainfluenzae 2319 ATCC 7901 by microdilution method; format: functional; in short: as §1
Escherichia coli [34] = assay: Antibacterial activity against Escherichia coli 102 ATCC 25922 by microdilution method; format: functional; in short: as §1
Escherichia coli [35] = assay: Antibacterial activity against extended spectrum beta-lactamase-producing Escherichia coli 2269 by microdilution method; format: functional; in short: as §1
Klebsiella pneumoniae [36] = assay: Antibacterial activity against Klebsiella pneumoniae 2239 by microdilution method; format: functional; in short: as §1
Klebsiella pneumoniae [37] = assay: Antibacterial activity against ampicillin beta-lactamase, multidrug-resistant Klebsiella pneumoniae 2262 by microdilution method; format: functional; in short: as §1
Serratia marcescens = assay: Antibacterial activity against Serratia marcescens 1635 by microdilution method; format: functional; in short: as §1
HepG2 = assay: Cytotoxicity against human HepG2 cells assessed as effect on cell viability at 8 ug/mL after 48 hrs by celltiter glow assay; format: functional, cell-based
In short: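 HepG2 cells were kept in MEM with 10% heat-inactivated FBS, 0.10 mM nonessential amino acids and 1 mM sodium pyruvate at 37 °C and 5% CO2. Cells were seeded at 1.25 × 10^5 cells/mL 24 h before dosing. Compounds were dissolved in DMSO and tested at 0.6–128 µg/mL with 1% DMSO final for 48 h. Viability was read by CellTiter-Glo luminescence as a percentage of the DMSO control.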

NHDF = assay: Cytotoxicity against NHDF cells after 48 hrs by celltiter glow assay; format: functional; conditions: Homo sapiens
In short: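 Fibroblasts kept at 37 °C, 5% CO2 in FGM-2 medium, passage ≤16. Seeded at 1.25 × 10^5 cells/mL 24 h before dosing. Compounds dissolved in DMSO, tested 0.6–128 µg/mL at 1% final DMSO for 48 h. Viability by CellTiter-Glo luminescence, expressed as percent of DMSO control.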

## Oc1cc(Cl)c(Cl)c(Cl)c1-n1cc(Cl)c(Cl)c1Cl [NEOPYRROLOMYCIN B]
Pseudomonas aeruginosa [1]
  MIC90: 16 µg/mL (≈ 43.7 µM)
Escherichia coli [2]
  MIC90: 16 µg/mL (≈ 43.7 µM)
Escherichia coli [3]
  MIC90: 16 µg/mL (≈ 43.7 µM)
Klebsiella pneumoniae [4]
  MIC90: 16 µg/mL (≈ 43.7 µM)
Staphylococcus aureus [5]
  MIC90: 0.125 µg/mL (≈ 0.342 µM)
Staphylococcus aureus [6]
  MBC: 2 µg/mL (≈ 5.47 µM)
  MIC90: 0.25 µg/mL (≈ 0.683 µM)
Staphylococcus aureus [7]
  MIC90: 0.5 µg/mL (≈ 1.37 µM)
Pseudomonas aeruginosa [8]
  MIC90: 16 µg/mL (≈ 43.7 µM)
Streptococcus pneumoniae [9]
  MIC90: 1 µg/mL (≈ 2.73 µM)
Enterococcus faecium [10]
  MIC90: 0.5 µg/mL (≈ 1.37 µM)
Staphylococcus aureus [11]
  MIC90: 0.25 µg/mL (≈ 0.683 µM)
Staphylococcus aureus [12]
  MIC90: 0.12 µg/mL (≈ 0.328 µM)
Staphylococcus aureus [13]
  MIC90: ≤ 0.06 µg/mL
Staphylococcus aureus [14]
  MIC90: ≤ 0.06 µg/mL
Staphylococcus aureus [15]
  MIC90: ≤ 0.06 µg/mL
Staphylococcus aureus [16]
  MIC90: ≤ 0.06 µg/mL
Staphylococcus aureus [17]
  MIC90: ≤ 0.06 µg/mL
Staphylococcus aureus [18]
  MIC90: 0.12 µg/mL (≈ 0.328 µM)
[19]
  MIC90: ≤ 0.06 µg/mL
[20]
  MIC90: ≤ 0.06 µg/mL
[21]
  MIC90: ≤ 0.06 µg/mL
Enterococcus faecalis
  MIC90: ≤ 0.06 µg/mL
Enterococcus faecium [22]
  MIC90: ≤ 0.06 µg/mL
Enterococcus faecium [23]
  MIC90: ≤ 0.06 µg/mL
Streptococcus pneumoniae [24]
  MIC90: 16 µg/mL (≈ 43.7 µM)
Streptococcus pneumoniae [25]
  MIC90: 1 µg/mL (≈ 2.73 µM)
Streptococcus pneumoniae [26]
  MIC90: 1 µg/mL (≈ 2.73 µM)
Streptococcus pneumoniae [27]
  MIC90: 2 µg/mL (≈ 5.47 µM)
Streptococcus pneumoniae [28]
  MIC90: 16 µg/mL (≈ 43.7 µM)
Streptococcus pneumoniae [29]
  MIC90: 1 µg/mL (≈ 2.73 µM)
Streptococcus pneumoniae [30]
  MIC90: 2 µg/mL (≈ 5.47 µM)
Streptococcus pyogenes
  MIC90: > 16 µg/mL
Streptococcus agalactiae
  MIC90: 16 µg/mL (≈ 43.7 µM)
Moraxella catarrhalis
  MIC90: ≤ 0.06 µg/mL
Haemophilus influenzae [31]
  MIC90: 0.5 µg/mL (≈ 1.37 µM)
Haemophilus influenzae [32]
  MIC90: 0.25 µg/mL (≈ 0.683 µM)
[33]
  MIC90: 1 µg/mL (≈ 2.73 µM)
Escherichia coli [34]
  MIC90: 8 µg/mL (≈ 21.9 µM)
Escherichia coli [35]
  MIC90: 8 µg/mL (≈ 21.9 µM)
Klebsiella pneumoniae [36]
  MIC90: 16 µg/mL (≈ 43.7 µM)
Klebsiella pneumoniae [37]
  MIC90: 8 µg/mL (≈ 21.9 µM)
Serratia marcescens
  MIC90: 16 µg/mL (≈ 43.7 µM)
HepG2
  Activity: Active
NHDF
  CC90: 16 µg/mL (≈ 43.7 µM)
